The source made the active and inactive calls. The calls are words filed in the database; no cut-off is given here.
Legend:
[1] = tested on: Escherichia coli; assay: Antibacterial activity against Escherichia coli ATCC 25922 assessed as inhibition of visible bacterial growth by CLSI based broth-microdilution method; format: functional
[2] = tested on: Pseudomonas aeruginosa; assay: Synergistic antibacterial activity against Pseudomonas aeruginosa PAO1 assessed as fold change in minocycline MIC by checkerboard analysis relative to minocycline alone; format: functional
[3] = tested on: Pseudomonas aeruginosa; assay: Antibacterial activity against Pseudomonas aeruginosa PA264 assessed as inhibition of visible bacterial growth by CLSI based broth-microdilution method; format: functional
[4] = tested on: Pseudomonas aeruginosa; assay: Antibacterial activity against Pseudomonas aeruginosa PA100036 assessed as inhibition of visible bacterial growth by CLSI based broth-microdilution method; format: functional
[5] = tested on: Pseudomonas aeruginosa; assay: Antibacterial activity against Pseudomonas aeruginosa PA101243 assessed as inhibition of visible bacterial growth by CLSI based broth-microdilution method; format: functional
[6] = tested on: Pseudomonas aeruginosa; assay: Antibacterial activity against Pseudomonas aeruginosa PA095 assessed as inhibition of visible bacterial growth by CLSI based broth-microdilution method; format: functional
[7] = tested on: Pseudomonas aeruginosa; assay: Synergistic antibacterial activity against Pseudomonas aeruginosa PA259 in presence of minocycline by checkerboard assay; format: functional
[8] = tested on: Pseudomonas aeruginosa; assay: Synergistic antibacterial activity against Pseudomonas aeruginosa PA262 in presence of doxycycline by checkerboard assay; format: functional
[9] = tested on: Pseudomonas aeruginosa; assay: Synergistic antibacterial activity against Pseudomonas aeruginosa PA095 in presence of minocycline by checkerboard assay; format: functional
[10] = tested on: Pseudomonas aeruginosa; assay: Synergistic antibacterial activity against Pseudomonas aeruginosa PA095 in presence of eravacycline by checkerboard assay; format: functional
[11] = tested on: Pseudomonas aeruginosa; assay: Synergistic antibacterial activity against Pseudomonas aeruginosa PA200 in presence of doxycycline by checkerboard assay; format: functional
[12] = tested on: Pseudomonas aeruginosa; assay: Synergistic antibacterial activity against Pseudomonas aeruginosa PA200 in presence of eravacycline by checkerboard assay; format: functional
[13] = tested on: Pseudomonas aeruginosa; assay: Antibacterial activity against Pseudomonas aeruginosa PA259 assessed as tigecycline MIC by CLSI based broth-microdilution method; format: functional
[14] = tested on: Pseudomonas aeruginosa; assay: Antibacterial activity against Pseudomonas aeruginosa PA259 assessed as eravacycline MIC by CLSI based broth-microdilution method; format: functional
[15] = tested on: Pseudomonas aeruginosa; assay: Antibacterial activity against Pseudomonas aeruginosa PA100036 assessed as minocycline MIC by CLSI based broth-microdilution method; format: functional
[16] = tested on: Pseudomonas aeruginosa; assay: Antibacterial activity against Pseudomonas aeruginosa PA100036 assessed as doxycycline MIC by CLSI based broth-microdilution method; format: functional
[17] = tested on: Pseudomonas aeruginosa; assay: Antibacterial activity against Pseudomonas aeruginosa PA100036 assessed as tigecycline MIC by CLSI based broth-microdilution method; format: functional
[18] = tested on: Pseudomonas aeruginosa; assay: Antibacterial activity against Pseudomonas aeruginosa PA101243 assessed as tigecycline MIC by CLSI based broth-microdilution method; format: functional
[19] = tested on: Pseudomonas aeruginosa; assay: Antibacterial activity against Pseudomonas aeruginosa PA095 assessed as minocycline MIC by CLSI based broth-microdilution method; format: functional
[20] = tested on: Pseudomonas aeruginosa; assay: Antibacterial activity against Pseudomonas aeruginosa PA095 assessed as tigecycline MIC by CLSI based broth-microdilution method; format: functional
[21] = tested on: Pseudomonas aeruginosa; assay: Antibacterial activity against Pseudomonas aeruginosa PA200 assessed as doxycycline MIC by CLSI based broth-microdilution method; format: functional
[22] = tested on: Pseudomonas aeruginosa; assay: Synergistic antibacterial activity against Pseudomonas aeruginosa PA259 assessed as fractional inhibitory concentration index in presence of tigecycline by checkerboard assay; format: functional
[23] = tested on: Pseudomonas aeruginosa; assay: Synergistic antibacterial activity against Pseudomonas aeruginosa PA264 assessed as fractional inhibitory concentration index in presence of tigecycline by checkerboard assay; format: functional
[24] = tested on: Pseudomonas aeruginosa; assay: Synergistic antibacterial activity against Pseudomonas aeruginosa PA100036 assessed as fractional inhibitory concentration index in presence of doxycycline by checkerboard assay; format: functional
[25] = tested on: Pseudomonas aeruginosa; assay: Synergistic antibacterial activity against Pseudomonas aeruginosa PA100036 assessed as fractional inhibitory concentration index in presence of tigecycline by checkerboard assay; format: functional
[26] = tested on: Pseudomonas aeruginosa; assay: Synergistic antibacterial activity against Pseudomonas aeruginosa PA100036 assessed as fractional inhibitory concentration index in presence of eravacycline by checkerboard assay; format: functional
[27] = tested on: Pseudomonas aeruginosa; assay: Synergistic antibacterial activity against Pseudomonas aeruginosa PA114228 assessed as fractional inhibitory concentration index in presence of eravacycline by checkerboard assay; format: functional
[28] = tested on: Pseudomonas aeruginosa; assay: Synergistic antibacterial activity against Pseudomonas aeruginosa PA101243 assessed as fractional inhibitory concentration index in presence of doxycycline by checkerboard assay; format: functional
[29] = tested on: Pseudomonas aeruginosa; assay: Synergistic antibacterial activity against Pseudomonas aeruginosa PA101243 assessed as fractional inhibitory concentration index in presence of eravacycline by checkerboard assay; format: functional
[30] = tested on: Pseudomonas aeruginosa; assay: Synergistic antibacterial activity against Pseudomonas aeruginosa PA095 assessed as fractional inhibitory concentration index in presence of doxycycline by checkerboard assay; format: functional
[31] = tested on: Pseudomonas aeruginosa; assay: Synergistic antibacterial activity against Pseudomonas aeruginosa PA259 assessed as fold change in minocycline MIC by CLSI based broth-microdilution method relative to minocycline alone; format: functional
[32] = tested on: Pseudomonas aeruginosa; assay: Synergistic antibacterial activity against Pseudomonas aeruginosa PA259 assessed as fold change in tigecycline MIC by CLSI based broth-microdilution method relative to tigecycline alone; format: functional
[33] = tested on: Pseudomonas aeruginosa; assay: Synergistic antibacterial activity against Pseudomonas aeruginosa PA101243 assessed as fold change in tigecycline MIC by CLSI based broth-microdilution method relative to tigecycline alone; format: functional
[34] = tested on: Pseudomonas aeruginosa; assay: Synergistic antibacterial activity against Pseudomonas aeruginosa PA095 assessed as fold change in tigecycline MIC by CLSI based broth-microdilution method relative to tigecycline alone; format: functional
[35] = tested on: Pseudomonas aeruginosa; assay: Synergistic antibacterial activity against Pseudomonas aeruginosa PA200 assessed as fold change in minocycline MIC by CLSI based broth-microdilution method relative to minocycline alone; format: functional
[36] = tested on: Pseudomonas aeruginosa; assay: Synergistic antibacterial activity against Pseudomonas aeruginosa PA200 assessed as fold change in doxycycline MIC by CLSI based broth-microdilution method relative to doxycycline alone; format: functional
[37] = tested on: Escherichia; assay: Synergistic antibacterial activity against Escherichia 94474 assessed as fold change in minocycline MIC by CLSI based broth-microdilution method relative to minocycline alone; format: functional
Summary of the method: (§1)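 Checkerboard combination assay against E. coli EC107115 (MDR) and EC94474 (colistin-resistant), run in biological duplicates; the fold change is the tetracycline MIC in combination relative to its MIC alone.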

[38] = tested on: Escherichia; assay: Synergistic antibacterial activity against Escherichia 107115 assessed as fold change in minocycline MIC by CLSI based broth-microdilution method relative to minocycline alone; format: functional; summary of the method: as §1
[39] = tested on: Pseudomonas aeruginosa; assay: Antibacterial activity against Pseudomonas aeruginosa PAO1 assessed as inhibition of bacterial growth by measuring fold change in MIC in presence of 25 % fetal bovine serum by CLSI protocol based assay; format: functional
[40] = tested on: Pseudomonas aeruginosa; assay: Antibacterial activity against Pseudomonas aeruginosa PAO1 assessed as inhibition of bacterial growth by measuring fold change in MIC in presence of 50 % fetal bovine serum by CLSI protocol based assay; format: functional
[41] = tested on: Pseudomonas aeruginosa; assay: Antibacterial activity against Pseudomonas aeruginosa PA259 assessed as reduction in bacterial load by time kill assay; format: functional, organism-based
[42] = tested on: Pseudomonas aeruginosa; assay: Antibacterial activity against Pseudomonas aeruginosa PA259 assessed as increase in bacterial load in presence of eravacycline by time kill assay; format: functional, organism-based
[43] = tested on: Pseudomonas aeruginosa; assay: Antibacterial activity against Pseudomonas aeruginosa PA264 assessed as increase in bacterial load incubated for 2 hrs in presence of eravacycline by time kill assay; format: functional, organism-based
[44] = tested on: HepG2; assay: Cytotoxicity against human HepG2 cells assessed as reduction in cell viability at 400 uM; format: functional, cell-based

## Cl.Cl.Cl.Cl.Cl.Cl.NC[C@H]1O[C@H](O[C@H]2[C@H](OCCCCCCCCCCCCNC(=O)c3cn(C4CC4)c4cc(N5CCNCC5)c(F)cc4c3=O)[C@@H](O[C@H]3O[C@H](CO)[C@@H](O)[C@H](N)[C@H]3O)[C@H](N)C[C@@H]2N)[C@H](N)C[C@@H]1O
[1]
  MIC: > 128 µg/mL
[2]
  fold change (FC): 64
[3]
  MIC: > 128 µg/mL
[4]
  MIC: > 128 µg/mL
[5]
  MIC: > 128 µg/mL
[6]
  MIC: 8 µg/mL
[7]
  MIC: 8 µg/mL
[8]
  MIC: 8 µg/mL
[9]
  MIC: 2 µg/mL
[10]
  MIC: 2 µg/mL
[11]
  MIC: 8 µg/mL
[12]
  MIC: 8 µg/mL
[13]
  MIC: 0.5 µg/mL
[14]
  MIC: 0.062 µg/mL
[15]
  MIC: 0.25 µg/mL
[16]
  MIC: 1 µg/mL
[17]
  MIC: 0.5 µg/mL
[18]
  MIC: 4 µg/mL
[19]
  MIC: 1 µg/mL
[20]
  MIC: 2 µg/mL
[21]
  MIC: 2 µg/mL
[22]
  fractional inhibitory concentration index (FICI): 0.002
[23]
  fractional inhibitory concentration index (FICI): 0.004
[24]
  fractional inhibitory concentration index (FICI): 0.004
[25]
  fractional inhibitory concentration index (FICI): 0.002
[26]
  fractional inhibitory concentration index (FICI): 0.008
[27]
  fractional inhibitory concentration index (FICI): 0.5
[28]
  fractional inhibitory concentration index (FICI): 0.25
[29]
  fractional inhibitory concentration index (FICI): 0.625
[30]
  fractional inhibitory concentration index (FICI): 0.25
[31]
  fold change (FC): 512
[32]
  fold change (FC): 128
[33]
  fold change (FC): 4
[34]
  fold change (FC): 2
[35]
  fold change (FC): 64
[36]
  fold change (FC): 64
[37]
  fold change (FC): 8
[38]
  fold change (FC): 32
[39]
  fold change (FC): 128
[40]
  fold change (FC): 1
[41]
  AC30: Active
[42]
  Activity: Active
[43]
  Activity: Active
[44]
  Activity: Active

From ChEMBL document CHEMBL6078622, “Enhancing outer membrane permeability of tetracycline antibiotics in P. aeruginosa using TOB-CIP conjugates” (RSC Med Chem, 2024)
